From the EternaBench riboswitch data

Test system: MS2 coat protein
Assay: apparent Kd, MS2 coat protein; higher = weaker binding; RNA-MaP array; FMN 200 µM where present
Procedure, shortened: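 Designs were transcribed by stalled E. coli RNA polymerase on Illumina sequencing-chip clusters. They were titrated with SNAP-549-labelled MS2 coat protein from 0.7 or 1.5 nM, doubling to 3 µM, without and then with constant ligand. Buffer: 100 mM Tris-HCl pH 7.5, 80 mM KCl, 4 mM MgCl2, BSA, DTT, yeast tRNA, Tween-20. Green signal was normalised to red-channel RNA signal and control-cluster median Fmax. Apparent Kd is the median of filtered per-cluster binding-curve fits.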

[1] = designed as: ON switch for flavin mononucleotide, no ligand
[2] = ligand present: flavin mononucleotide, designed as: ON switch for flavin mononucleotide
[3] = designed as: OFF switch for flavin mononucleotide, no ligand
[4] = ligand present: flavin mononucleotide, designed as: OFF switch for flavin mononucleotide

Sequence | apparent Kd [1] [nM] | apparent Kd [2] [nM] | apparent Kd [3] [nM] | apparent Kd [4] [nM]
GCGUAUUUAAUAUAUAUAAAACUGUCAGAAGGUGAUAAGACGACAUGAGGAUCACCCAUGUAAUUCAAGGAUAUGAUAAUGCGC | 37.3 | 20.3 |  | 
AAGAUGUGAGGAUAUCACGAGAGCGUCAAACGGACACUCUCUGAGAAGGCACAUGAGGAUCACCCAUGUCCAAA |  |  | 57.2 | 295
GGAAAGAUGUUAGGAUAUGGCUUCCCGGUGAAGCCAGAAGGAACAUGAGGAUCACCCAUGUAAAGCGAGUGGCUCUUCUCUGGA |  |  | 18.6 | 65.9
UCCAUCCCUGUGAGGAUAUCGUCCGUUUUUUGUUCCGAGAAGGCACAUGAGGAUCACCCAUGUUUUUUGUUUUU |  |  | 29.4 | 58.8
ACCGGGUGUCACGUAUUACCGACAUGAGGAUCACCCAUGUAGGAGGAUAUGCAGACCGAAAUAAAGCAGAAGGCCUACGUUCUC |  |  | 10.6 | 46.6
ACUAUACGAGGAUAUACUGACGGGCCUCAGGCGUCCAUGAGACAUGAGGAUCACCCAUGUAGAAGGCGUAUACU |  |  | 174 | 52
AGCCACAGUUCAGGAUAUGCGGGCCGACUGGUAGCAGAAGGGAACAUGAGGAUCACCCAUGUAGGUCAUACGGGCUACGUCGAA |  |  | 11.6 | 45.6
ACUUGCUUGCAGAAGGGUGACAUGAGGAUCACCCAUGUAGCGUGCCGGCGUAAAGUCAGCGCGCCACAGGAUAUGCAGGCCUCG | 65.8 | 44 |  | 
CGCAACUCAGAUCUUUUUAACAUGAGGAUCACCCAUGUAUUGAGAAGGAGGAAGAAGAGAGAUUCCUAGGAUAUCAGAGUUGCG |  |  | 5.4 | 6.14
AUAAUUUUGUAGAAGGUACGUGAUUAGUCAAAGUAAGGAUAUACUGACAUGAGGAUCACCCAUGUUUUAAUAGUUAACAGUUCU | 12.8 | 7.99 |  | 
UUUUAUUAGUAAGGAUAUACUAGCGAUUAGCUUGUAGAAGGUACAGUCUUAUGUAUAACAUGUUAACAUGAGGAUCACCCAUGU | 59.5 | 36.1 |  | 
GUGUAGAUAGCAGGAUAUCUAUUUCCUACAUGAGGAUCACCCAUGUAGAUGAUCACCCAUGUAAAGGAGAAGGGCUAUCUAUAC | 367 | 165 |  | 
AGCGAACAGGCUAACAUGAGGAUCACCCAUGUGGACUCAUGGUAGGAUAUCGGGAAGGAGGAAACCGAGAAGGGCCGGUGAGCC | 440 | 229 |  | 
CAGUCUACAGGAUAUACAUGAGGAUCACCCAUGUGUAUUCACUUUCAGUAAUCCAUAUGUAGAAGGGUAGACUG |  |  | 16.9 | 34.2
AGUAUUGUAGGGUAUCCAACAUGAGGAUCACCCAUGUACCAGAGAAGGACCCGUGCAUUGCUCGGGUAGGAUAUCUGCGCAUCA |  |  | 19.4 | 172
GGUGCCAUGUAGAAGGCAGAUCUGAUUCAGAUCUGAGGAUAUACAUGAGGAUCACCCAUGUAAAGGCUCCGCACGAGAGUGCAA |  |  | 14.9 | 41.7
UCCUACAUCGGAGGAUAUCAUGUGUAAACAUGAGGAUCACCCAUGUCGUACGAGAGUACGGAGAUUGAGAAGGCCGAUGUAGGU | 96 | 17.2 |  | 
AAUCGAUCAACAGGAUAUGCGCAAUGAUCUGAACAUGAGGAUCACCCAUGUGCAGAAGGGUUGGUCAUCUUUUGGGACGAGACA |  |  | 101 | 311
GGAUGAUUAAUAGGAUAUUAUUUGUAAAUUGGUUAAGAAGGAUUAAUGAUUUAAACGACCUGUUACAUGAGGAUCACCCAUGUU | 45.1 | 35.2 |  | 
AUGUGCCUAGGAUAUACAUGAGGAUCACCCAUGUUAACACUGCAAUCAAGUUAAUAUUGUAGAAGGAGGUGUAA |  |  | 27.6 | 27.5
AAUUAUUUGUAGAAGGAAGGAGAUUUUGUAUUCUUAGGAUAUACUAUUACAUGAGGAUCACCCAUGUUUGAAGGGUUGCAAUGU |  |  | 47.5 | 59.8
UCGACCCUAGGAUAUACAUGAGGAUCACCCAUGUUUGUCGAAGAACGAACAGUCCUCAGUAGAAGGAGGACGAA |  |  | 22.3 | 23.8
UCAUUUAUUACAGGAUAUGUUAGAAUUCAGUUGUUUGGUUAUUACAUAUUAACAGAAGGGUAGAACAUGAGGAUCACCCAUGUA | 114 | 81.5 |  | 
GCCUCAUAGUAGAAGGGACUUAGACAGUAAAGUUUAUAGAGGAAAUAACAUGAGGAUCACCCAUGUCAGGAUAUACUAAGAGGC |  |  | 7.42 | 9.47
UAGAAGUCAGGAUAUCCAUGGCGGCACUUGCGUGGUGGCGUGGAGAAGGGACAUGAGGAUCACCCAUGUAAAGA |  |  | 54.4 | 42
AAAAAGCGAGGAUAUACAUGAGGAUCACCCAUGUCAAAAGAAUAUAAAGAAAUAGGAAGUAGAAGGCGCAAAAA |  |  | 55.9 | 56
GGACGUCACAUCUACAUGAGGAUCACCCAUGUCGAAAGACAUGAGGAUAUGCAUCCUAAUUGGAUGCAGAAGGCAUGGACGUCC | 667 | 69.7 |  | 
AGUGAUUGCUGUGUCAGUUCACAUGAGGAUCACCCAUGUAGCUAGGAUAUCCGCAGUUACUGCUAGGAGAAGGAGCAAGGUGGC |  |  | 8.6 | 12.1

Sequence | apparent Kd [1] [nM] | apparent Kd [2] [nM] | apparent Kd [3] [nM] | apparent Kd [4] [nM]
GAUAGAGAGCAGGAUAUCUUGGGUAAGUAUCGUAGAGAAGGGCUCACAUGAGGAUCACCCAUGUGGUCCUAGAU |  |  | 12.7 | 29.5
CUGGUGUCAGGAUAUGCAUAGCAGUGACCGGAACCCGGUCAGCAGAAGGGACAUGAGGAUCACCCAUGUUAAUA |  |  | 24.2 | 57.7
UUAACUCAUGUAGGAUAUGCAUGGCGAAGCUACGCAGAAGGACAUGAGGAUCACCCAUGUUCUAGCGUCUGAGAACAGAUGCAA |  |  | 49.2 | 400
AAAAAACAUGAGGAUCACCCAUGUAAAAAAAUCGCAGGAUAUAGGGUCGCGAAAGCGACCCUAGAAGGGCGAUCCU | 260 | 87.7 |  | 
GUUUCGGGAGGAUAUGCGUGGAUUAUUUUCGUAUGUUGUUUACAUGAGGAUCACCCAUGUAGAAGGUCUGGAGC |  |  | 42.8 | 228
CUAGACUGAUCAGGAUAUCAUCGCGUGGUGUAUCCCUGUGAUUACAUGAGGAUCACCCAUGUGCAUGAGAAGGGAUUACUAUGU |  |  | 54.7 | 30
AUGGAUAUCACAGGAUAUGCUAUGGAUACCAUAGCAGAAGGGUGAUCCAUCCUAUGGCUGCACAUGAGGAUCACCCAUGUGUCC | 107 | 11.1 |  | 
UGAUAACAUGUAGGAUAUGCAGCAUUGACCACUGCAGAAGGACAUGAGGAUCACCCAUGUAGCCGUACUAUGGGAUCACGCAAU |  |  | 47.7 | 232
GUCACGAAUGUAGGAUAUCGAGUGGAUAACACUCGAGAAGGACAUGAGGAUCACCCAUGUAAAAUGAAAGAUAAUAAACGUGAC |  |  | 17.6 | 50.5
GAGUGACAUGAGGAUCACCCAUGUGAGGAUAUCGGACGGACCAAAUUAACAAUAAAUGCGAGAAGGCACAUCGG |  |  | 58.5 | 81.6
UUAUUUGUACAAGGAUAUCUAUUAUAUUCACGUCCUACAUGAGGAUCACCCAUGUUAUAUAUUUUAGAGAAGGUGUAUUGUCUG | 31.9 | 35.3 |  | 
CCACCCUGAGGAUAUCCACCCUCAUACAUGAGGAUCACCCAUGUUAAUGCCUGAGUUCCCGGAGAAGGCAGAUUCC |  |  | 86.5 | 63.8
GACAUGGUCCAGAAGGGCUAUUUAUUUAAGUAUUAUUUAGAACAGCAUAGCAGGAUAUGGCUAACAUGAGGAUCACCCAUGUUC | 18.8 | 11.6 |  | 
GCGUAACAUGAGGAUCACCCAUGUGCCCGAGAAUUCGGGCCGAGAAGGGUGACCGGUCGUAUGGCACAGGAUAUCGACGUUGUG | 30.6 | 13.4 |  | 
CGCUAAUAAAUAGUAAUAAUUGUACAGGAUAUGUUACAUGAGGAUCACCCAUGUAUUGGGUUUAAACAGAAGGGUAUAUUAGCG |  |  | 261 | 126
UGUCGGAGCAGAGGAUAUUACAUGAGGAUCACCCAUGUAUGAACCAAUAGCUGGAAACAGCAAUGUAAGAAGGCUGCUCCGACU |  |  | 13 | 174
CCUCCACAUUAGGAUAUCGUCACAGAAAUGUGACGAGAAGGAAUGACAUGAGGAUCACCCAUGUUAUCGUGAUG |  |  | 21.2 | 54.9
GAGGGACAUGAGGAUCACCCAUGUGGUAAAUUUAAAGGAUAUUAGUGUGGGAAAGUAGGGUAAGAAGGUUGAUUGG | 94.8 | 80.1 |  | 
GCCCUUCGAGGAUAUACAUGAGGAUCACCCAUGUCCGGAGUUCCGAGGCGGCCCAUAUGUAGAAGGCGAACUUU |  |  | 43.4 | 67
AUAAGUGCAGGAUAUACGAAAUGCUAGCGAAAGCUAGCAUAACAUGAGGAUCACCCAUGUAGAAGGGCACAAUA |  |  | 28.4 | 21.5
ACAUGGUAGUAGAAGGGUAUUACUUUAGAUACAACCAUUUGUUUAGUUUAUACAGGAUAUGCUUACAUGAGGAUCACCCAUGUU |  |  |  | 8.74
GAGGAUAGAGGAUAUGCAUAGAUACGGAUUCGUGUAGUACUACAUGAGGAUCACCCAUGUAGAAGGCUGUCCUG |  |  | 14.3 | 22.1
GGUUGACAAAGUCAACCAUAACGAACAUGAGGAUCACCCAUGUAGGAUAUGCUACUCAAAGAGUAGCAGAAGGACAUGUGCCUU |  |  | 35.7 | 293
GAGAAGGUAGGAUAUACGAAUAAAUAGGGUAGGAAGAAGACACAUGAGGAUCACCCAUGUAGAAGGACCAAGAU |  |  | 18.8 | 38.3
CUGUGAUGGAUCCAGAAUUACAACAUGAGGAUCACCCAUGUGCAGGAUAUCGGGUUGAUAGGCGCCGAGAAGGGUAUAGUCACG |  |  | 132 | 132
ACAUGAGGAUCACCCAUGUCUGCAUAGGAUAUUGAGGAUUAGGCAUAUUAUUAUGGAUUUGCCCACAAGAAGGAUGAAAUUGUU | 20.1 | 13.4 |  | 
GAACACGGAGGAUAUACAUGAGGAUCACCCAUGUUGAUCCUCAUUAAAAUUGAUAACUGUAGAAGGCCGUGAUA |  |  | 44.8 | 22.2
